# Measurements as given in ChEMBL document CHEMBL1955763, “Antimicrobial activity of sulfonamides containing 5-chloro-2-hydroxybenzaldehyde and 5-chloro-2-hydroxybenzoic acid scaffold” (Eur J Med Chem, 2012).
# Experiments:
# Trichosporon asahii = experiment: Antifungal activity against Trichosporon asahii 1188 after 24 hrs by broth microdilution method; assay type: functional; settings: Trichosporon asahii, 1188, 24 h
# Method in brief: (§1)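 Microdilution broth per CLSI M27-A3 (yeasts) or M38-A2 (moulds) in RPMI 1640 with glutamine, buffered to pH 7.0 with 0.165 mol MOPS. Compounds were in DMSO. Final inoculum was 5 × 10³ ± 0.2 CFU/mL. Other conditions matched the antibacterial assay, with MIC as IC₉₀ read visually and at 540 nm. Determined twice, in duplicate.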
# Aspergillus fumigatus = experiment: Antifungal activity against Aspergillus fumigatus 231 after 24 hrs by broth microdilution method; assay type: functional; settings: Aspergillus fumigatus, 231, 24 h; method in brief: as §1
# Lichtheimia corymbifera = experiment: Antifungal activity against Absidia corymbifera 272 after 24 hrs by broth microdilution method; assay type: functional; settings: Lichtheimia corymbifera, 272, 24 h; method in brief: as §1
# [1] = tested on: Trichophyton mentagrophytes; experiment: Antifungal activity against Trichophyton mentagrophytes 445 after 24 hrs by broth microdilution method; assay type: functional; settings: Trichophyton mentagrophytes, 445, 24 h
# [2] = Selectivity ratio of IC50 for human HepG2 cell sto MIC100 for Mycobacterium kansasii 6509/96; assay type: functional
# [3] = Selectivity ratio of IC50 for human HepG2 cell sto MIC90 for Staphylococcus aureus CCM 4516/08; assay type: functional
# [4] = tested on: Mycobacterium tuberculosis; experiment: Antimycobacterial activity against Mycobacterium tuberculosis H37Rv 331/88 after 14 days; assay type: functional; settings: H37Rv 331/88, 336 h
# [5] = Selectivity ratio of IC50 for human HepG2 cell sto MIC100 for Mycobacterium kansasii 235/80; assay type: functional
# HepG2 = experiment: Cytotoxicity against human HepG2 cells after 24 hrs by MTS assay; assay type: cell-based; settings: HepG2, 24 h
# Method in brief: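 Hep G2 human liver cells (passage 3–4), 10 000 per well, in MEM with 1% glutamine, 10% fetal serum and 1% non-essential amino acids. Compounds were added from DMSO at eight increasing concentrations in quadruplicate. Exposure was 24 h at 37 °C in 5% CO₂, then MTS reagent for 1.5 h. Formazan was read at 490 nm and IC₅₀ derived as 50% of control viability.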
# [6] = tested on: Mycobacterium tuberculosis; experiment: Antimycobacterial activity against Mycobacterium tuberculosis H37Rv 331/88 after 21 days; assay type: functional; settings: H37Rv 331/88, 504 h
# Method in brief: (§2)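 Micromethod in Sula semisynthetic medium, with compounds added as DMSO solutions over a two-fold series from 1000 down to 1. Inoculum for M. avium 330/88 was a 10⁻⁵ dilution. Plates were incubated at 37 °C and MIC was read after 14 and 21 days.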
# Mycobacterium avium [7] = experiment: Antimycobacterial activity against isoniazid-, rifampicin-, ofloxacin-, ethambutol-resistant Mycobacterium avium 330/88 after 14 days; assay type: functional; settings: 330/88, 336 h; method in brief: as §2
# Mycobacterium avium [8] = experiment: Antimycobacterial activity against isoniazid-, rifampicin-, ofloxacin-, ethambutol-resistant Mycobacterium avium 330/88 after 21 days; assay type: functional; settings: 330/88, 504 h; method in brief: as §2
# Mycobacterium kansasii [9] = experiment: Antimycobacterial activity against Mycobacterium kansasii 235/80 after 7 days; assay type: functional; settings: 235/80, 168 h
# Method in brief: (§3)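 Micromethod MIC in Sula semisynthetic medium, with compounds added as DMSO solutions at […]. Incubation at 37 °C. Inocula: M. kansasii 235/80 at dilution 10⁻⁴, clinical isolate 6509/96 at 10⁻⁵.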
# Mycobacterium kansasii [10] = experiment: Antimycobacterial activity against Mycobacterium kansasii 235/80 after 14 days; assay type: functional; settings: 235/80, 336 h; method in brief: as §3
# Mycobacterium kansasii [11] = experiment: Antimycobacterial activity against Mycobacterium kansasii 235/80 after 21 days; assay type: functional; settings: 235/80, 504 h; method in brief: as §3
# Mycobacterium kansasii [12] = experiment: Antimycobacterial activity against Mycobacterium kansasii 6509/96 after 7 days; assay type: functional; settings: 6509/96, 168 h; method in brief: as §3
# Mycobacterium kansasii [13] = experiment: Antimycobacterial activity against Mycobacterium kansasii 6509/96 after 14 days; assay type: functional; settings: 6509/96, 336 h; method in brief: as §3
# Mycobacterium kansasii [14] = experiment: Antimycobacterial activity against Mycobacterium kansasii 6509/96 after 21 days; assay type: functional; settings: 6509/96, 504 h; method in brief: as §3
# Staphylococcus aureus [15] = experiment: Antibacterial activity against Staphylococcus aureus CCM 4516/08 after 24 hrs by broth microdilution method; assay type: functional; settings: CCM 4516/08, 24 h
# Method in brief: (§4)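 Microdilution broth method modified from M07-A07, in Mueller-Hinton broth at pH 7.4 (±0.2). Compounds were dissolved in DMSO. Inoculum was made in sterile water to 0.5 McFarland (1.5 × 10⁸ CFU/mL). MIC was taken as IC₉₀, meaning ≥90% growth reduction versus the drug-free control. Growth was read visually and by absorbance at 540 nm.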
# Staphylococcus aureus [16] = experiment: Antibacterial activity against Staphylococcus aureus CCM 4516/08 after 48 hrs by broth microdilution method; assay type: functional; settings: CCM 4516/08, 48 h
# Method in brief: (§5)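 Broth microdilution modified from standard M07-A07 in Mueller-Hinton broth at pH 7.4 (±0.2). Compounds were dissolved in DMSO. Inoculum in sterile water was adjusted to 0.5 McFarland (1.5 × 10⁸ CFU/mL). MIC was taken as IC₉₀, i.e. ≥90% growth reduction versus control, read visually and spectrophotometrically at 540 nm.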
# Staphylococcus aureus [17] = experiment: Antibacterial activity against methicillin-resistant Staphylococcus aureus H 5996/08 after 24 hrs by broth microdilution method; assay type: functional; settings: H 5996/08, 24 h; method in brief: as §4
# Staphylococcus aureus [18] = experiment: Antibacterial activity against methicillin-resistant Staphylococcus aureus H 5996/08 after 48 hrs by broth microdilution method; assay type: functional; settings: H 5996/08, 48 h; method in brief: as §4
# [19] = tested on: Staphylococcus epidermidis; experiment: Antibacterial activity against methicillin-resistant Staphylococcus epidermidis H 6966/08 after 24 hrs by broth microdilution method; assay type: functional; settings: H 6966/08, 24 h; method in brief: as §4
# [20] = tested on: Staphylococcus epidermidis; experiment: Antibacterial activity against methicillin-resistant Staphylococcus epidermidis H 6966/08 after 48 hrs by broth microdilution method; assay type: functional; settings: H 6966/08, 48 h; method in brief: as §4
# Escherichia coli = experiment: Antibacterial activity against Escherichia coli CCM 4517 after 24 hrs by broth microdilution method; assay type: functional; settings: CCM 4517, 24 h; method in brief: as §5
# Klebsiella pneumoniae [21] = experiment: Antibacterial activity against Klebsiella pneumoniae D 11750/08 after 24 hrs by broth microdilution method; assay type: functional; settings: D 11750/08, 24 h; method in brief: as §5
# Klebsiella pneumoniae [22] = experiment: Antibacterial activity against ESBL-positive Klebsiella pneumoniae J 14368/08 after 24 hrs by broth microdilution method; assay type: functional; settings: J 14368/08, 24 h; method in brief: as §5
# Pseudomonas aeruginosa = experiment: Antibacterial activity against Pseudomonas aeruginosa CCM 1961 after 24 hrs by broth microdilution method; assay type: functional; settings: CCM 1961, 24 h; method in brief: as §5
# Candida albicans = experiment: Antifungal activity against Candida albicans ATCC 44857 after 24 hrs by broth microdilution method; assay type: functional; settings: ATCC 44857, 24 h; method in brief: as §1
# Candida tropicalis = experiment: Antifungal activity against Candida tropicalis 156 after 24 hrs by broth microdilution method; assay type: functional; settings: Candida tropicalis, 156, 24 h; method in brief: as §1
# Nakaseomyces glabratus = experiment: Antifungal activity against Candida glabrata 20/I after 24 hrs by broth microdilution method; assay type: functional; method in brief: as §1
# Pichia kudriavzevii = experiment: Antifungal activity against Candida krusei E58 after 24 hrs by broth microdilution method; assay type: functional; settings: E58, 24 h; method in brief: as §1
Structure (SMILES),MIC (Trichosporon asahii),MIC (Aspergillus fumigatus),MIC (Lichtheimia corymbifera),MIC [1],MIC [4],MIC [6],MIC (Mycobacterium avium [7]),MIC (Mycobacterium avium [8]),MIC (Mycobacterium kansasii [9]),MIC (Mycobacterium kansasii [10]),MIC (Mycobacterium kansasii [11]),MIC (Mycobacterium kansasii [12]),MIC (Mycobacterium kansasii [13]),MIC (Mycobacterium kansasii [14]),MIC (Staphylococcus aureus [15]),MIC (Staphylococcus aureus [16]),MIC (Staphylococcus aureus [17]),MIC (Staphylococcus aureus [18]),MIC [19],MIC [20],other results
Cc1cc(NS(=O)(=O)c2ccc(/N=C/c3cc(Cl)ccc3O)cc2)no1,> 125 µM,> 125 µM,> 125 µM,> 125 µM,125 µM,250 µM,62.5 µM,125 µM,4 µM,8 µM,16 µM,4 µM,4 µM,8 µM,31.2 µM,31.2 µM,15.6 µM,31.2 µM,> 500 µM,> 500 µM,Ratio [2]: 12.1; Ratio [3]: 6.1; Ratio [5]: 12.1; IC50 (HepG2): 193 µM; MIC (Escherichia coli): 125 µM; MIC (Klebsiella pneumoniae [21]): 500 µM; MIC (Klebsiella pneumoniae [22]): 500 µM; MIC (Pseudomonas aeruginosa): ≥ 500 µM; MIC (Candida albicans): > 125 µM; MIC (Candida tropicalis): > 125 µM; MIC (Nakaseomyces glabratus): > 125 µM; MIC (Pichia kudriavzevii): > 125 µM
Cc1cc(NS(=O)(=O)c2ccc(NC(=O)c3cc(Cl)ccc3O)cc2)no1,500 µM,500 µM,500 µM,500 µM,125 µM,250 µM,62.5 µM,125 µM,8 µM,16 µM,16 µM,8 µM,8 µM,8 µM,125 µM,125 µM,15.6 µM,31.2 µM,> 500 µM,> 500 µM,MIC (Escherichia coli): 250 µM; MIC (Candida albicans): 500 µM; MIC (Candida tropicalis): 500 µM; MIC (Nakaseomyces glabratus): 500 µM; MIC (Pichia kudriavzevii): 500 µM
